# Several values for one entry are separate records, joined by “and”; a condition that tells them apart may be missing. Identical values can stand only once.
# Columns and labels:
# HEK-293T = assay: Multiplex assay against HEK293T; format: toxicity, cell-based; conditions: human, number of replicates 2
# Summary of the method: (§1)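 Hoechst33342, BioTracker Green Microtubule Cytoskeleton Dye, MitoTracker Red and Annexin V Alexa Fluor 680 were added to live cells at seeding, and imaging on a CQ1 microscope at 37°C and 5% CO2 followed compound addition. Gating by CellPathfinder machine learning separated cells into Hoechst high-intensity objects or normal cells, then normal cells into healthy, pyknosed or fragmented nuclei, then pyknosed cells into mitotic or apoptotic. Per cents of healthy-nucleus cells are reported for the tubulin, mitochondrial-mass and membrane-permeability phenotypes.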
# U2OS = assay: Multiplex assay against U2OS; format: toxicity, cell-based; conditions: human, number of replicates 2; summary of the method: as §1
# [1] = 12 h, 1 µM, compound concentration 1 uM
# [2] = 12 h, 10 µM, compound concentration 10 uM
# [3] = 24 h, 1 µM, compound concentration 1 uM
# [4] = 24 h, 10 µM, compound concentration 10 uM
# [5] = 48 h, 1 µM, compound concentration 1 uM
# [6] = 48 h, 10 µM, compound concentration 10 uM
compound,measurement,setting,value
COc1cccc(Cn2cc(C(=O)Nc3ccc(C)c(S(=O)(=O)N4CCOCC4)c3)c(-c3ccc(C)cc3)n2)c1,Population Apoptotic (%),HEK-293T; [1],39% and 54%
same,Population Fragmented Nuclei (%),HEK-293T; [1],2%
same,Population Healthy Nuclei (%),HEK-293T; [1],81% and 84%
same,Population Hoechst High Intensity Objects (%),HEK-293T; [1],5% and 4%
same,Population Membrane Permeable-Phenotype (%),HEK-293T; [1],6% and 4%
same,Population Mitochondria Different-Phenotype (%),HEK-293T; [1],25% and 22%
same,Population Mitotic Cells (%),HEK-293T; [1],60% and 45%
same,Population Normal (%),HEK-293T; [1],94% and 95%
same,Population Pyknosed Nuclei (%),HEK-293T; [1],15% and 12%
same,Population Tubulin-Different-Phenotype (%),HEK-293T; [1],76%
same,Total Cell Count,HEK-293T; [1],633 and 601
same,Population Apoptotic (%),HEK-293T; [2],35% and 56%
same,Population Fragmented Nuclei (%),HEK-293T; [2],1% and 3%
same,Population Healthy Nuclei (%),HEK-293T; [2],83%
same,Population Hoechst High Intensity Objects (%),HEK-293T; [2],6% and 7%
same,Population Membrane Permeable-Phenotype (%),HEK-293T; [2],21% and 19%
same,Population Mitochondria Different-Phenotype (%),HEK-293T; [2],24% and 26%
same,Population Mitotic Cells (%),HEK-293T; [2],64% and 43%
same,Population Normal (%),HEK-293T; [2],93% and 92%
same,Population Pyknosed Nuclei (%),HEK-293T; [2],14% and 13%
same,Population Tubulin-Different-Phenotype (%),HEK-293T; [2],84% and 87%
same,Total Cell Count,HEK-293T; [2],611 and 568
same,Population Apoptotic (%),HEK-293T; [3],46% and 42%
same,Population Fragmented Nuclei (%),HEK-293T; [3],5% and 4%
same,Population Healthy Nuclei (%),HEK-293T; [3],84% and 87%
same,Population Hoechst High Intensity Objects (%),HEK-293T; [3],9% and 6%
same,Population Membrane Permeable-Phenotype (%),HEK-293T; [3],5% and 6%
same,Population Mitochondria Different-Phenotype (%),HEK-293T; [3],13% and 12%
same,Population Mitotic Cells (%),HEK-293T; [3],53% and 57%
same,Population Normal (%),HEK-293T; [3],90% and 93%
same,Population Pyknosed Nuclei (%),HEK-293T; [3],9% and 8%
same,Population Tubulin-Different-Phenotype (%),HEK-293T; [3],59%
same,Total Cell Count,HEK-293T; [3],851 and 807
same,Population Apoptotic (%),HEK-293T; [4],34% and 50%
same,Population Fragmented Nuclei (%),HEK-293T; [4],3% and 2%
same,Population Healthy Nuclei (%),HEK-293T; [4],81% and 83%
same,Population Hoechst High Intensity Objects (%),HEK-293T; [4],8%
same,Population Membrane Permeable-Phenotype (%),HEK-293T; [4],19% and 22%
same,Population Mitochondria Different-Phenotype (%),HEK-293T; [4],21% and 22%
same,Population Mitotic Cells (%),HEK-293T; [4],65% and 50%
same,Population Normal (%),HEK-293T; [4],91%
same,Population Pyknosed Nuclei (%),HEK-293T; [4],15% and 13%
same,Population Tubulin-Different-Phenotype (%),HEK-293T; [4],90%
same,Total Cell Count,HEK-293T; [4],684 and 610
same,Population Apoptotic (%),HEK-293T; [5],27% and 29%
same,Population Fragmented Nuclei (%),HEK-293T; [5],8%
same,Population Healthy Nuclei (%),HEK-293T; [5],87% and 85%
same,Population Hoechst High Intensity Objects (%),HEK-293T; [5],9%
same,Population Membrane Permeable-Phenotype (%),HEK-293T; [5],7%
same,Population Mitochondria Different-Phenotype (%),HEK-293T; [5],3% and 4%
same,Population Mitotic Cells (%),HEK-293T; [5],72% and 70%
same,Population Normal (%),HEK-293T; [5],90%
same,Population Pyknosed Nuclei (%),HEK-293T; [5],4% and 5%
same,Population Tubulin-Different-Phenotype (%),HEK-293T; [5],39% and 45%
same,Total Cell Count,HEK-293T; [5],1564 and 1391
same,Population Apoptotic (%),HEK-293T; [6],23% and 62%
same,Population Fragmented Nuclei (%),HEK-293T; [6],5%
same,Population Healthy Nuclei (%),HEK-293T; [6],86% and 83%
same,Population Hoechst High Intensity Objects (%),HEK-293T; [6],9%
same,Population Membrane Permeable-Phenotype (%),HEK-293T; [6],26% and 27%
same,Population Mitochondria Different-Phenotype (%),HEK-293T; [6],13% and 12%
same,Population Mitotic Cells (%),HEK-293T; [6],76% and 37%
same,Population Normal (%),HEK-293T; [6],90%
same,Population Pyknosed Nuclei (%),HEK-293T; [6],7% and 10%
same,Population Tubulin-Different-Phenotype (%),HEK-293T; [6],87% and 91%
same,Total Cell Count,HEK-293T; [6],752 and 689
same,Population Apoptotic (%),U2OS; [1],33% and 76%
same,Population Healthy Nuclei (%),U2OS; [1],46% and 76%
same,Population Hoechst High Intensity Objects (%),U2OS; [1],0%
same,Population Membrane Permeable-Phenotype (%),U2OS; [1],7% and 0%
same,Population Mitochondria Different-Phenotype (%),U2OS; [1],0% and 4%
same,Population Mitotic Cells (%),U2OS; [1],66% and 23%
same,Population Normal (%),U2OS; [1],100%
same,Population Pyknosed Nuclei (%),U2OS; [1],21% and 13%
same,Population Tubulin-Different-Phenotype (%),U2OS; [1],38% and 54%
same,Population Apoptotic (%),U2OS; [2],71% and 52%
same,Population Healthy Nuclei (%),U2OS; [2],45% and 79%
same,Population Hoechst High Intensity Objects (%),U2OS; [2],0%
same,Population Membrane Permeable-Phenotype (%),U2OS; [2],47% and 38%
same,Population Mitochondria Different-Phenotype (%),U2OS; [2],11% and 9%
same,Population Mitotic Cells (%),U2OS; [2],28% and 47%
same,Population Normal (%),U2OS; [2],100%
same,Population Pyknosed Nuclei (%),U2OS; [2],37% and 17%
same,Population Tubulin-Different-Phenotype (%),U2OS; [2],88% and 90%
same,Population Apoptotic (%),U2OS; [3],37% and 76%
same,Population Fragmented Nuclei (%),U2OS; [3],24% and 8%
same,Population Healthy Nuclei (%),U2OS; [3],48% and 78%
same,Population Hoechst High Intensity Objects (%),U2OS; [3],0%
same,Population Mitochondria Different-Phenotype (%),U2OS; [3],14% and 5%
same,Population Mitotic Cells (%),U2OS; [3],62% and 23%
same,Population Normal (%),U2OS; [3],100% and 99%
same,Population Pyknosed Nuclei (%),U2OS; [3],27% and 13%
same,Population Tubulin-Different-Phenotype (%),U2OS; [3],64% and 65%

# Source: ChEMBL document CHEMBL5303300, “EUbOPEN Chemogenomics Library - Multiplex” (2023)
